Results gathered from unrelated publications.
Lines come from different studies, so protocols differ.
Target: Serine/threonine-protein kinase Chk1 (CHEK1, Homo sapiens, UniProt O14757)
Mode: inhibitor

SMILES	observed	method	cell line	concentration	inhibition [%]
CNC(=O)c1cc(Oc2ccc(NC(=O)Nc3ccc(Cl)c(C(F)(F)F)c3)cc2)ccn1	enzyme activity			0.3 µM	-5
CCCCNc1ncc2c(-c3ccc(F)cc3)nn(C[C@H]3CC[C@H](N)CC3)c2n1	target engagement in cells	chemoproteomics		20 mM	-8.8
Cc1ccc(Nc2nccc(N(C)c3ccc4c(C)n(C)nc4c3)n2)cc1S(N)(=O)=O	enzyme activity			0.3 µM	2
CCN1CCN(Cc2ccc(NC(=O)c3ccc(C)c(/C=C/c4cnc5[nH]ccc5c4OC)c3)cc2C(F)(F)F)CC1	target engagement in cells	chemoproteomics	A-375	0.5 µM	-126
O=C(CSc1nc2nccnc2c(=O)n1CCc1ccccc1)Nc1nccs1	enzyme activity			10 µM	-11
CNc1cccc2cc(C(=O)Nc3ccc(C(=O)O)cc3)c(=O)[nH]c12	enzyme activity			10 µM	-1.6
CSc1nc(C)c(-c2ccnc(Nc3ccc(N4CCOCC4)cc3)c2)[nH]1	enzyme activity			10 µM	12.4
C=CC(=O)Nc1cc(Nc2nccc(Nc3cc(Cl)c(F)cc3C(C)(C)O)n2)c(OC)cc1N1CC[C@@H](N(C)C)C1	enzyme activity			1 µM	9
CN(C)C1CCN(CC#Cc2nn(C3CCCC3)c3nc(NCc4ccccc4)ncc23)C1 (stereo not shown)	enzyme activity	FRET		1 µM	-5
c1ccc(CNc2nc(N3CCOc4ccccc43)nc3c2CCCC3)cc1	target engagement in cells	chemoproteomics		20 mM	-3.2
COc1cc2ncnc(Nc3ccc(Oc4ccccc4)cc3C)c2cc1OC	enzyme activity			1 µM	6
CCN1CCN(Cc2ccc(NC(=O)c3ccc(C)c(Oc4ccnc5[nH]ccc45)c3)cc2C(F)(F)F)CC1	target engagement in cells	chemoproteomics	A-375	0.5 µM	-141
CNCc1ccc(-c2cc(-c3nc(-c4ccc(S(=O)(=O)C(C)C)cc4)cnc3N)on2)cc1	enzyme activity			0.4 µM	15
